Experimental findings from the RNAGym collection of RNA variant scans (doi:10.1126/science.aae0568) are described below.

B1: tRNA (parent)
chain: GUUCCGUUGGCGUAAUGGUAACGCGUCUCCCUCCUAAGGAGAAGACUGCGGGUUCGAGUCCCGUACGGAACG

Fewer inactive variants are shown than the library holds.

Variants of B1 are the subject of this series. The series can be described thus: yeast fitness relative to wild type (ratio to wild type); higher = fitter; tRNA-Arg(CCU), competitive growth, 37 C, YPD. An outline of the steps: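 A pool of Saccharomyces cerevisiae strains, each with a tRNA-Arg(CCU) gene variant at the native genomic locus, was competed in YPD at 37°C for 24 hours across six parallel replicates. The variants had been chemically synthesised at a 3% per-site mutation rate over 69 sites, and gene amplicons before and after competition were read by 100-nucleotide paired-end sequencing. Darwinian fitness relative to wild type rested on changes in genotype frequencies. Genotypes required ≥ 100 starting reads, and estimates < 0.5 were set to 0.5.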
For G17A C46U G51C, the yeast fitness was 0.647.

For G17A G51A G56C G58C, the yeast fitness is at most 0.5. The same measure for G17A G18C A21U C55U U59A C62A: at most 0.5. Under G17A G18A U26C A42C C55U stands at most 0.5. Under G17A G25C stands 0.705; under G17A U26G G51A, at most 0.5.

On to G17A C30A C60G C62A, for which the yeast fitness is at most 0.5. Under G17A G18A A42C C61U stands at most 0.5; under G17A U19C C24U, 0.75.

For G17A G25C G39A, the yeast fitness was at most 0.5. The same measure for G17A C33G: at most 0.5. Under G17A C24G C27G A69C stands at most 0.5; under G17A C49A G52C G56A A69G, at most 0.5. As to G17A C29U C33U C60G A65G, the yeast fitness is at most 0.5. The same measure for G17A C31A C33U: at most 0.5. With G17A G50C C60A, the yeast fitness is at most 0.5.

G17A C34A A40G C66U: the yeast fitness is 0.524. Under G17A C22G C31G C33G stands at most 0.5.

Turning to G17A G58A A69C, the yeast fitness is 0.575.

On to G17A C27G C31A, for which the yeast fitness is at most 0.5. The same measure for G17A G38A C49A U54A: at most 0.5; for G17A C27G U59A C66A: at most 0.5. On to G17A G48C, for which the yeast fitness was found to be 0.827. The same measure for G17A G48A: 0.951. Under G17A G23C U64A A65C G67A stands at most 0.5; under G17A U32C U54C C60G, at most 0.5; under G17A U19A C30G, 0.66. For G17A C22U A45G, the yeast fitness was at most 0.5. Under G17A C29A G67C A69U stands at most 0.5; under G17A C24A C30U G41A A45C G58C, at most 0.5; under G17A U19A G23A C34U, at most 0.5. The same measure for G17A C49G U53C: at most 0.5; for G17A C46G A70U: 0.578; for G17A U19A C30U A37U G67A: at most 0.5.

In the case of G17A C60G G67A, the yeast fitness is at most 0.5. The same measure for G17A C46A A65G: at most 0.5. The same measure for G17A G23C U54A C61G: at most 0.5. Regarding G17A C30G A45G, the yeast fitness stood at 0.584.

Consider G17A G56A C66G, for which the yeast fitness was at most 0.5.

G17A G50A: the yeast fitness came to 0.833. As for G17A C34A A70C, the yeast fitness came to 0.631. Under G17A C34U A42U G51C C66U stands at most 0.5.

For G17A C29U U35G A37C G38C C49G, the yeast fitness was determined as 0.545. Under G17A G48C G56C stands 0.575; under G17A G44A A70C, at most 0.5.

In the case of G17A C27G C29G A43G, the yeast fitness was found to be 0.561.

G17A C24G C29G A37U: the yeast fitness is at most 0.5.

As for G17A C29U C33U A57C G68U, the yeast fitness was at most 0.5. Consider G17A C30U G63C A65C, for which the yeast fitness came out at 0.529. The same measure for G17A G25C A40U C66G: at most 0.5. As for G17A C24G C27G G67A, the yeast fitness is 0.583. As to G17A C27G A36C U54A, the yeast fitness worked out at 0.555. Under G17A G41C C46A stands 0.68; under G17A A57C G63A G67A, at most 0.5. Under G17A C22A G63A stands at most 0.5; under G17A C31G G44C A69U, 0.528; under G17A C27U, 0.711. The same measure for G17A C27G: 0.535. With G17A C22G C29U, the yeast fitness was at most 0.5. Under G17A U35A U54G stands at most 0.5. As for G17A C34U G38A, the yeast fitness was found to be 0.581. For G17A U35G G48C, the yeast fitness was found to be 0.502. The same measure for G17A C34A C66A: at most 0.5; for G17A C22U U28C A57G C61U A69U: at most 0.5. On to G17A U26C C61U A65G G67A, for which the yeast fitness was at most 0.5. Under G17A G18A A42C C55U G63C stands at most 0.5. Take G17A G38C A70C: the yeast fitness was at most 0.5. Under G17A G48A A57G stands at most 0.5; under G17A C31U C49G A69U, at most 0.5; under G17A C31U U35C C62G, at most 0.5. The same measure for G17A U32A A43G G67C: at most 0.5; for G17A U35A G44A G50A: at most 0.5; for G17A C31A U32A A57G: 0.545. The same measure for G17A G25C A40U G63A: at most 0.5; for G17A C34G A65U: at most 0.5.

For G17A G58A C61U, the yeast fitness came out at 0.59. As for G17A G63A A69C, the yeast fitness was determined as 0.537. Turning to G17A G56A, the yeast fitness was determined as 0.878. Take G17A C30U C49U C66U A69C: the yeast fitness was at most 0.5. The same measure for G17A G25C C29G: at most 0.5. G17A C30A A36C: the yeast fitness is at most 0.5. For the variant G17A C34U A57U U64C, the yeast fitness was at most 0.5. Under G17A C22A A45C C46U C61A stands at most 0.5; under G17A C27U U35C C61G, at most 0.5.

As to G17A G56C G58C, the yeast fitness amounted to 0.585.

Turning to G17A C31U C66A, the yeast fitness was at most 0.5.

G17A U32C A40G A65C: the yeast fitness is at most 0.5. Consider G17A C60A, for which the yeast fitness is at most 0.5.

For G17A C22A A45U C66U, the yeast fitness is at most 0.5. The same measure for G17A C24G C27G: 0.57; for G17A C22U A37C C55U: at most 0.5; for G17A C22U U32A C34U A37G A40U A69U: at most 0.5.

For G17A C22A, the yeast fitness worked out at 0.645. G17A C22G: the yeast fitness was 0.837.

As to G17A C31U C49G, the yeast fitness is at most 0.5.

For the variant G17A C49U C62A, the yeast fitness was at most 0.5. The same measure for G17A G18C A20G G39C: at most 0.5; for G17A U26C U28C A42C C66U: at most 0.5; for G17A C27G G67A: 0.573.

Turning to G17A C31G G38C G63C, the yeast fitness is at most 0.5. Under G17A C30U stands 0.82; under G17A C30U A36C A43C, at most 0.5.

Consider G17A C30G A40C A42G, for which the yeast fitness was at most 0.5. Turning to G17A C22U A43U, the yeast fitness turned out to be 0.639. Under G17A G58C C62U stands 0.543; under G17A C22U A45G C46U, 0.538; under G17A C30G G48A U53C, at most 0.5.

Take G17A G18C G39C A69U: the yeast fitness was at most 0.5.

For the variant G17A U19G A37G C66U A69U, the yeast fitness was 0.562. As for G17A C61U, the yeast fitness is 0.924. G17A C24G C27G U59C A69U: the yeast fitness was at most 0.5. The same measure for G17A G18C G39C: 0.588. Under G17A U32A C49U C62A G67C stands at most 0.5; under G17A C29G A43G G68C, at most 0.5. The same measure for G17A C22G C27A C62G: at most 0.5.

For the variant G17A C34A C62G, the yeast fitness was at most 0.5. Under G17A C22A A45C G63C C66U stands at most 0.5; under G17A G41C, 0.816; under G17A C49A U54A, 0.614. In the case of G17A C33U U59G, the yeast fitness worked out at 0.501.

As for G17A G41U A57C, the yeast fitness is at most 0.5. The same measure for G17A C55G A70C: at most 0.5; for G17A G52C: 0.65. The same measure for G17A C22U C29A A36G A45U: at most 0.5. Under G17A G41C C55A stands at most 0.5. As for G17A C61A G63A, the yeast fitness came to 0.66. The same measure for G17A C46A C61G A69G: at most 0.5; for G17A G51C: 0.543. G17A G18A A20C A21G G50A C55G A69U: the yeast fitness is 0.642. The same measure for G17A C24A U35A: at most 0.5. The same measure for G17A C29U A57G U59C: at most 0.5; for G17A C34G G67U: at most 0.5; for G17A G41A C60G A65G: at most 0.5. For G17A U35G A65U, the yeast fitness is at most 0.5. The same measure for G17A G67A: 0.743; for G17A G67C: 0.834; for G17A G67U: 0.808. Under G17A C49A stands 0.677; under G17A C24U C46U C60A, at most 0.5; under G17A G50A C61A, at most 0.5. Take G17A U28A G51A C60G A65G C66G: the yeast fitness was at most 0.5. Take G17A C34A: the yeast fitness was found to be 0.595. As to G17A C34U, the yeast fitness stood at 0.573. Regarding G17A C29U C33U C60G, the yeast fitness turned out to be 0.594. The same measure for G17A C24U C30U C46A: at most 0.5; for G17A C31U U35C A57G C62U: at most 0.5. Under G17A C66U stands 0.725; under G17A C29U C49A C62U, at most 0.5. The same measure for G17A A69U: 0.809. For the variant G17A C31U U35C G56A A57G, the yeast fitness is at most 0.5. Under G17A C22A C60U C61U stands at most 0.5; under G17A A65C, 0.733; under G17A A65G, 0.884. Consider G17A U19C C34A A40G C66U, for which the yeast fitness is at most 0.5. The same measure for G17A C33A A36U G41A G48A: at most 0.5; for G17A G38C A45U C66U: at most 0.5; for G17A C24A C46A: 0.727. Under G17A C27G G39C stands at most 0.5. With G17A C34U C55G, the yeast fitness came to 0.508. Under G17A C34A C55G stands at most 0.5; under G17A U19A G23A C31U C34A A43U, at most 0.5; under G17A U26C U53G, 0.566. The same measure for G17A C22U C66U: 0.589; for G17A C60A C61A: at most 0.5; for G17A C22A A45U A70U: at most 0.5. Under G17A U26A C62U stands 0.614; under G17A C30U C49U, at most 0.5.
